Measurements: ChEMBL document CHEMBL4311965, “Antimicrobial activity of amphipathic α,α-disubstituted β-amino amide derivatives against ESBL - CARBA producing multi-resistant bacteria; effect of halogenation, lipophilicity and cationic character” (Eur J Med Chem, 2019)
Converted amounts (≈) assume the structure as drawn.

How the values were obtained:
Enterococcus faecium [1] = experiment: Antibacterial activity against multidrug-resistant Enterococcus faecium 50673722 cultured in BHIB medium assessed as reduction in bacterial growth incubated for 24 hrs by microdilution susceptibility test; type: functional; settings: Enterococcus faecium, 50673722, 24 h
How it was run: (§1)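 Enterococci grown in Brain Heart Infusion broth, otherwise broth microdilution per CLSI M07-A9 (modified). Concentrated DMSO stocks kept at r.t. and diluted in double-distilled water, final DMSO <1%. Inoculum 1–1.2 x 10⁶ cells/mL mixed 1:1 with compound. 37 °C, 24 h, four parallels. OD₆₀₀ read-out, lowest concentration with no growth.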

Klebsiella pneumoniae = experiment: Antibacterial activity against multidrug-resistant Klebsiella pneumoniae 50625602 producing oxcillinase-245 cultured in MHB medium assessed as reduction in bacterial growth incubated for 24 hrs by microdilution susceptibility test; type: functional; settings: Klebsiella pneumoniae, 50625602, 24 h
How it was run: (§2)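 Broth microdilution per CLSI M07-A9 (modified). Working solutions made from concentrated DMSO stocks kept at r.t., diluted in double-distilled water, final DMSO <1%. Inoculum 1–1.2 x 10⁶ cells/mL in Mueller-Hinton broth, mixed 1:1 with compound. 37 °C, 24 h, four parallels. Read as OD₆₀₀. Where precipitation left residual OD, the point of major OD decrease was taken as the inhibitory concentration.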

Acinetobacter baumannii [2] = experiment: Antibacterial activity against multidrug-resistant Acinetobacter baumannii K55-13 producing oxcillinase-24 cultured in MHB medium assessed as reduction in bacterial growth incubated for 24 hrs by microdilution susceptibility test; type: functional; settings: K55-13, 24 h; how it was run: as §2
Escherichia coli [3] = experiment: Antibacterial activity against Escherichia coli ATCC 25922 cultured in MHB medium assessed as no bacterial growth incubated at 37 degC for 24 hrs by microdilution susceptibility test; type: functional; settings: ATCC 25922, 24 h
How it was run: (§3)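 Broth microdilution per CLSI M07-A9 with modifications. Inoculum about 2.5–3 x 10⁴ cells/mL in Mueller-Hinton broth, mixed 1:1 with test derivative. DMSO stocks diluted in double-distilled water, final DMSO <1%. Incubation 24 h at 37 °C (20 °C for C. glutamicum). Growth and sterility controls included; oxytetracycline reference.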

Enterococcus faecium [4] = experiment: Antibacterial activity against multidrug-resistant Enterococcus faecium 50901530 cultured in BHIB medium assessed as reduction in bacterial growth incubated for 24 hrs by microdilution susceptibility test; type: functional; settings: Enterococcus faecium, 50901530, 24 h; how it was run: as §1
Erythrocyte = experiment: Hemolytic activity against human RBC incubated for 1 hr; type: cell-based
How it was run: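 Heparinized human blood washed three times in warm PBS and set to 10% hct. Erythrocytes at 1% v/v final, with compound in PBS (DMSO <1%), shaken 1 h at 37 °C and then centrifuged. Supernatant absorbance read at 405 and 545 nm after PBS background subtraction. Haemolysis taken relative to 1% Triton X-100. Three independent replicates, EC50 averaged.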

Pseudomonas aeruginosa [5] = experiment: Antibacterial activity against Pseudomonas aeruginosa PA01 DSM 19880 (ATCC 15692) cultured in MHB medium assessed as no bacterial growth incubated at 37 degC for 24 hrs by microdilution susceptibility test; type: functional; settings: PAO1 DSM 19880 (ATCC 15692); how it was run: as §3
Staphylococcus aureus [6] = experiment: Antibacterial activity against multidrug-resistant Staphylococcus aureus NCTC 10442 cultured in MHB medium assessed as reduction in bacterial growth incubated for 24 hrs by microdilution susceptibility test; type: functional; settings: NCTC 10442, 24 h; how it was run: as §2
[7] = test system: Corynebacterium glutamicum; experiment: Antibacterial activity against Corynebacterium glutamicum ATCC 13032 cultured in MHB medium assessed as no bacterial growth incubated at 20 degC for 24 hrs by microdilution susceptibility test; type: functional; settings: ATCC 13032, 24 h; how it was run: as §3
[8] = Selectivity index, ratio of EC50 for hemolytic activity against human RBC to MIC for antibacterial activity against Escherichia coli ATCC 25922; type: toxicity; settings: human red blood cells (RBC)
How it was run: (§4)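 Selectivity index is the RBC haemolysis EC50 divided by the MIC against the E. coli or S. aureus reference strain.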

Escherichia coli [9] = experiment: Antibacterial activity against multidrug-resistant Escherichia coli 50739822 producing New Delhi metallo-beta-lactamase-1 cultured in MHB medium assessed as reduction in bacterial growth incubated for 24 hrs by microdilution susceptibility test; type: functional; settings: Escherichia coli, 50739822, 24 h; how it was run: as §2
[10] = Selectivity index, ratio of EC50 for hemolytic activity against human RBC to MIC for antibacterial activity against Staphylococcus aureus ATCC 9144; type: toxicity; settings: human red blood cells (RBC); how it was run: as §4
Pseudomonas aeruginosa [11] = experiment: Antibacterial activity against multidrug-resistant Pseudomonas aeruginosa K34-73 producing Verona integron encoded metallo beta-lactamse-4 cultured in MHB medium assessed as reduction in bacterial growth incubated for 24 hrs by microdilution susceptibility test; type: functional; settings: K34-73, 24 h; how it was run: as §2
Enterococcus faecium [12] = experiment: Antibacterial activity against multidrug-resistant Enterococcus faecium TUH50-22 cultured in BHIB medium assessed as reduction in bacterial growth incubated for 24 hrs by microdilution susceptibility test; type: functional; settings: TUH50-22, 24 h; how it was run: as §1
Enterococcus faecium [13] = experiment: Antibacterial activity against multidrug-resistant Enterococcus faecium K36-18 cultured in BHIB medium assessed as reduction in bacterial growth incubated for 24 hrs by microdilution susceptibility test; type: functional; settings: K36-18, 24 h; how it was run: as §1
Escherichia coli [14] = experiment: Antibacterial activity against multidrug-resistant Escherichia coli 50579417 producing oxcillinase-48 cultured in MHB medium assessed as reduction in bacterial growth incubated for 24 hrs by microdilution susceptibility test; type: functional; settings: Escherichia coli, 50579417, 24 h; how it was run: as §2
Escherichia coli [15] = experiment: Antibacterial activity against multidrug-resistant Escherichia coli 50639799 producing Verona integron encoded metallo beta-lactamse-29 cultured in MHB medium assessed as reduction in bacterial growth incubated for 24 hrs by microdilution susceptibility test; type: functional; settings: Escherichia coli, 50639799, 24 h; how it was run: as §2
Acinetobacter baumannii [16] = experiment: Antibacterial activity against multidrug-resistant Acinetobacter baumannii K12-21 producing oxcillinase-58 cultured in MHB medium assessed as reduction in bacterial growth incubated for 24 hrs by microdilution susceptibility test; type: functional; settings: K12-21, 24 h; how it was run: as §2
Enterococcus faecium [17] = experiment: Antibacterial activity against multidrug-resistant Enterococcus faecium 50758899 cultured in BHIB medium assessed as reduction in bacterial growth incubated for 24 hrs by microdilution susceptibility test; type: functional; settings: Enterococcus faecium, 50758899, 24 h; how it was run: as §1
Acinetobacter baumannii [18] = experiment: Antibacterial activity against multidrug-resistant Acinetobacter baumannii K63-58 producing oxcillinase-23 cultured in MHB medium assessed as reduction in bacterial growth incubated for 24 hrs by microdilution susceptibility test; type: functional; settings: K63-58, 24 h; how it was run: as §2
Staphylococcus aureus [19] = experiment: Antibacterial activity against multidrug-resistant Staphylococcus aureus IHT 99040 cultured in MHB medium assessed as reduction in bacterial growth incubated for 24 hrs by microdilution susceptibility test; type: functional; settings: IHT 99040, 24 h; how it was run: as §2
Pseudomonas aeruginosa [20] = experiment: Antibacterial activity against multidrug-resistant Pseudomonas aeruginosa K44-24 producing imipenem-type carbapenemase-14 cultured in MHB medium assessed as reduction in bacterial growth incubated for 24 hrs by microdilution susceptibility test; type: functional; settings: K44-24, 24 h; how it was run: as §2
Pseudomonas aeruginosa [21] = experiment: Antibacterial activity against multidrug-resistant Pseudomonas aeruginosa K34-7 producing Verona integron encoded metallo beta-lactamse-2 cultured in MHB medium assessed as reduction in bacterial growth incubated for 24 hrs by microdilution susceptibility test; type: functional; settings: K34-7, 24 h; how it was run: as §2
Pseudomonas aeruginosa [22] = experiment: Antibacterial activity against multidrug-resistant Pseudomonas aeruginosa 50692172 producing New Delhi metallo-beta-lactamase-1 cultured in MHB medium assessed as reduction in bacterial growth incubated for 24 hrs by microdilution susceptibility test; type: functional; settings: Pseudomonas aeruginosa, 50692172, 24 h; how it was run: as §2

SMILES | MIC (Enterococcus faecium [1]) | MIC (Klebsiella pneumoniae) | MIC (Acinetobacter baumannii [2]) | MIC (Escherichia coli [3]) | MIC (Enterococcus faecium [4]) | EC50 (Erythrocyte) | MIC (Pseudomonas aeruginosa [5]) | MIC (Staphylococcus aureus [6]) | MIC [7] | selectivity ratio [8] | MIC (Escherichia coli [9]) | selectivity ratio [10] | MIC (Pseudomonas aeruginosa [11]) | MIC (Enterococcus faecium [12]) | MIC (Enterococcus faecium [13]) | MIC (Escherichia coli [14]) | MIC (Escherichia coli [15]) | MIC (Acinetobacter baumannii [16]) | MIC (Enterococcus faecium [17]) | MIC (Acinetobacter baumannii [18]) | further results
NCCNC(=O)C(CN)(Cc1ccccc1C(F)(F)F)Cc1ccccc1C(F)(F)F | 32 µg/mL (≈ 71.5 µM) | > 32 µg/mL | > 32 µg/mL | 32 µg/mL (≈ 71.5 µM) | 32 µg/mL (≈ 71.5 µM) | 312 µg/mL (≈ 697 µM) | 64 µg/mL (≈ 143 µM) | > 32 µg/mL | 8 µg/mL (≈ 17.9 µM) | 10 | > 32 µg/mL | 10 | > 32 µg/mL | > 32 µg/mL | > 32 µg/mL | > 32 µg/mL | > 32 µg/mL | > 32 µg/mL | > 32 µg/mL | > 32 µg/mL | MIC (Staphylococcus aureus [19]): 32 µg/mL (≈ 71.5 µM); MIC (Pseudomonas aeruginosa [20]): > 32 µg/mL; MIC (Pseudomonas aeruginosa [21]): > 32 µg/mL; MIC (Pseudomonas aeruginosa [22]): > 32 µg/mL
N#CC(Cc1cc(C(F)(F)F)cc(C(F)(F)F)c1)(Cc1cc(C(F)(F)F)cc(C(F)(F)F)c1)C(=O)NCCN | 16 µg/mL (≈ 27.6 µM) | > 32 µg/mL | > 32 µg/mL | 32 µg/mL (≈ 55.2 µM) | 16 µg/mL (≈ 27.6 µM) | 282 µg/mL (≈ 487 µM) | 64 µg/mL (≈ 110 µM) | 32 µg/mL (≈ 55.2 µM) | 8 µg/mL (≈ 13.8 µM) | 9 | > 32 µg/mL | 18 | > 32 µg/mL | 8 µg/mL (≈ 13.8 µM) | 8 µg/mL (≈ 13.8 µM) | > 32 µg/mL | > 32 µg/mL | > 32 µg/mL | 8 µg/mL (≈ 13.8 µM) | > 32 µg/mL | MIC (Staphylococcus aureus [19]): 16 µg/mL (≈ 27.6 µM); MIC (Pseudomonas aeruginosa [20]): > 32 µg/mL; MIC (Pseudomonas aeruginosa [21]): > 32 µg/mL; MIC (Pseudomonas aeruginosa [22]): > 32 µg/mL
